Assays:
Mus musculus = species on record: Mus musculus; test: Anti-tetrabenazine (TBZ) activity, ability to prevent TBZ-induced ptosis in mice; type: functional
Method in brief: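 Mice; compound given by an unstated route some hours before tetrabenazine (the time is truncated). Five animals per dose, with at least three to five doses. Ptosis scored 75-120 min after tetrabenazine injection on the Rubin scale (eyes closed = 100).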

Rattus norvegicus [1] = species on record: Rattus norvegicus; test: cells; type: functional, organism-based, Synaptosomes; settings: Brain, 3 h
Rattus norvegicus [2] = species on record: Rattus norvegicus; test: In vitro inhibition of norepinephrine uptake in rat brain synaptosomes using [3H]NE; type: functional, organism-based

| SMILES | ED50 (Mus musculus) [mg/kg] | IC50 (Rattus norvegicus [1]) [nM] | IC50 (Rattus norvegicus [2]) [nM] |
| --- | --- | --- | --- |
| CCCCN1Cc2sccc2C(c2ccc(Cl)cc2)C1.Cl (configuration not stated) | > 40 | > 10000 | > 10000 |
| COc1ccc(C2CN(C)Cc3sc(C)cc32)cc1.Cl (configuration not stated) | 7.1 | 500 | 400 |
| CN1Cc2sccc2C(c2ccc(Cl)cc2Cl)C1.Cl (configuration not stated) | > 40 | 3000 | > 10000 |
| COCc1cc2c(s1)CN(C)CC2c1ccc(Br)cc1 (configuration not stated) | 1.7 | 200 | 370 |
| CN1Cc2sc(C(C)(C)C)cc2C(c2ccc(Br)cc2)C1.Cl (configuration not stated) | 7 | 5700 | 1740 |
| CN1Cc2sc(Br)cc2C(c2ccc(Br)cc2)C1 (configuration not stated) | 0.8 | 4100 | 1600 |
| Cc1cc2c(s1)CN(C)CC2c1ccc(C(F)(F)F)cc1.Cl (configuration not stated) | > 40 | 2050 | 7800 |
| CN1Cc2sc(Cl)cc2C(c2ccc(Br)cc2)C1.Cl (configuration not stated) | 6.5 | 3500 | 1000 |
| Cc1cc2c(s1)CN(C)CC2c1ccccc1.Cl (configuration not stated) | 8.4 | 8000 | 560 |
| COc1ccc(C2CN(C)Cc3sccc32)cc1OC.Cl (configuration not stated) | > 40 | 300 | > 10000 |
| CCC1(c2ccc(Br)cc2)CN(C)Cc2sc(C)cc21 (configuration not stated) | > 40 | > 10000 | > 10000 |
| CN1Cc2c(N)cccc2C(c2ccccc2)C1 (configuration not stated) [NOMIFENSINE] | 1.7 | – | – |
| CCCc1cc2c(s1)CN(C)CC2c1ccc(Br)cc1.Cl (configuration not stated) | 40 | 860 | 990 |
| Cc1ccc(C2CN(C)Cc3sc(Br)cc32)cc1.Cl (configuration not stated) | 7.4 | 9000 | 640 |
| Cl.c1ccc(C2CNCc3sccc32)cc1 (configuration not stated) | > 40 | > 10000 | 3000 |
| CN1Cc2sc(N)cc2C(c2ccc(Br)cc2)C1 (configuration not stated) | 7.4 | 90 | 130 |
| Cc1ccc(C2CN(C)Cc3sc(CO)cc32)cc1.Cl (configuration not stated) | 0.7 | 1200 | 50 |
| Cc1sc2c(c1Br)C(c1ccc(Br)cc1)CN(C)C2.Cl (configuration not stated) | > 40 | > 10000 | 7800 |
| Oc1cccc(C2CNCc3sc(Cl)cc32)c1 (configuration not stated) | > 40 | > 10000 | 3200 |

| SMILES | ED50 (Mus musculus) [mg/kg] | IC50 (Rattus norvegicus [1]) [nM] | IC50 (Rattus norvegicus [2]) [nM] |
| --- | --- | --- | --- |
| Cc1cc2c(s1)CN(C)CC2c1ccc(O)cc1.Cl (configuration not stated) | 10 | 460 | 250 |
| Cc1cc2c(s1)CN(C)CC2c1ccc(Br)cc1.Cl (configuration not stated) | 2.6 | 540 | 500 |
| CN1Cc2sc(Br)cc2C(c2ccccc2)C1.Cl (configuration not stated) | 6 | > 10000 | 2300 |
| CN(C)CCCN1c2ccccc2CCc2ccccc21 [IMIPRAMINE] | 2.3 | 230 | 5000 |
| CN1Cc2sc(Cl)cc2C(c2ccc(Cl)cc2)C1.Cl (configuration not stated) | 2.2 | 5400 | 1600 |
| CN1Cc2sc([N+](=O)[O-])cc2C(c2ccc(Cl)cc2)C1 (configuration not stated) | > 40 | 3350 | 800 |
| Cc1ccc(C2CN(C)Cc3sc(Cl)cc32)cc1.Cl (configuration not stated) | 5.9 | > 10000 | 900 |
| Cl.Clc1cc2c(s1)CNCC2c1ccc(Br)cc1 (configuration not stated) | > 40 | > 10000 | 3600 |
| CC(=O)Nc1cc2c(s1)CN(C)CC2c1ccc(Cl)cc1.Cl (configuration not stated) | 35 | 600 | 570 |
| Cc1cc2c(s1)CN(C)CC2c1cccc(C(F)(F)F)c1.Cl (configuration not stated) | > 40 | > 10000 | 3400 |
| Cc1cc2c(s1)CNCC2c1ccc(Br)cc1.Cl (configuration not stated) | > 40 | 1800 | 760 |
| CN1Cc2sc(Cl)cc2C(c2ccccc2)C1.Cl (configuration not stated) | > 40 | > 10000 | 1400 |
| CCc1cc2c(s1)CN(CC)CC2c1ccc(C)cc1.Cl (configuration not stated) | > 40 | 1800 | 270 |
| CN1Cc2sc([N+](=O)[O-])cc2C(c2ccc(Br)cc2)C1.Cl (configuration not stated) | 3.6 | 2450 | 450 |
| CN1Cc2sc(N)cc2C(c2ccc(Cl)cc2)C1 (configuration not stated) | > 40 | 210 | 180 |
| Cc1cc2c(s1)CN(C)CC2c1c(Cl)cccc1Cl.Cl (configuration not stated) | > 40 | > 10000 | > 10000 |
| Cc1cc2c(s1)CN(C)CC2c1ccc(Cl)cc1.Cl (configuration not stated) | > 40 | 3550 | 190 |
| CCCc1cc2c(s1)CN(C)CC2c1ccc(F)cc1.Cl (configuration not stated) | 13 | 780 | 1100 |
| Cc1cc2c(s1)CN(C)CC2(C)c1ccc(Br)cc1 (configuration not stated) | 40 | 3100 | 3400 |
